Experimental data from ChEMBL document CHEMBL2029240 (ACS Med Chem Lett, 2011).
The source made the active and inactive calls. No cut-off for these calls is given here.

Key:
[1] = target: T1, Voltage-gated inwardly rectifying potassium channel KCNH2 (Homo sapiens, UniProt Q12809); assay: Displacement of [3H]dofetilide from human ERG
[2] = target: C-C chemokine receptor type 2 (Mus musculus, UniProt P51683); assay: Binding affinity to mouse CCR2
Procedure, shortened: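 Mouse CCR2 binding assay, with affinity reported as IC50.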

[3] = target: T2, C-C chemokine receptor type 2 (Rattus norvegicus, UniProt O55193); assay: Binding affinity to rat CCR2
T2 sequence (O55193 whole entry): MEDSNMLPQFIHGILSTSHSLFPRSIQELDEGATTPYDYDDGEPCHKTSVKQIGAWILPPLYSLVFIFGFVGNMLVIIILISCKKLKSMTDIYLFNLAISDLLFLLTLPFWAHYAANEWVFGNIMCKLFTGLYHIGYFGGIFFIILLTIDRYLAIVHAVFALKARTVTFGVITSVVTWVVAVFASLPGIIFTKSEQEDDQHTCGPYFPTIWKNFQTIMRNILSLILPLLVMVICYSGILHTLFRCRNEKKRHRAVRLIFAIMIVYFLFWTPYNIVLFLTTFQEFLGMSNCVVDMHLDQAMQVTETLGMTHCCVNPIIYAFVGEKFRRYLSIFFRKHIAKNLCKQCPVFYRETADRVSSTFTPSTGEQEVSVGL

[4] = target: T2, C-C chemokine receptor type 2; assay: Antagonist activity at rat CCR2; format: functional
[5] = target: T3, C-C chemokine receptor type 3 (Homo sapiens) (UniProt P51677); assay: Inhibition of CCR3 at 1 uM
T3 sequence (whole entry): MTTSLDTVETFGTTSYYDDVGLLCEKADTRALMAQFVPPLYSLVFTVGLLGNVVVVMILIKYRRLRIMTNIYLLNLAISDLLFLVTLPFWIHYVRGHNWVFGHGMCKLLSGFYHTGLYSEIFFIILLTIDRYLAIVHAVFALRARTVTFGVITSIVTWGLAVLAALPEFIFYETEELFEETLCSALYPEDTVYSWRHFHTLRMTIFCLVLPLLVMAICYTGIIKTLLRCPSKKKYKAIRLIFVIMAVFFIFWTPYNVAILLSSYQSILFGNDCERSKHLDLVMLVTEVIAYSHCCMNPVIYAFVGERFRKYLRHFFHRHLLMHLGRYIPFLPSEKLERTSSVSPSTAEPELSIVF
Procedure, shortened: (§1)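 Single-concentration screen at 1 μM against a broad panel of more than 50 targets (ion channels, transporters, chemokine receptors, other GPCRs), scored for significant inhibition.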

[6] = target: C-C chemokine receptor type 5 (Homo sapiens) (UniProt P51681); assay: Inhibition of CCR5 at 1 uM; procedure, shortened: as §1
Sequence of C-C chemokine receptor type 5 (Homo sapiens) (P51681 whole entry, looked up): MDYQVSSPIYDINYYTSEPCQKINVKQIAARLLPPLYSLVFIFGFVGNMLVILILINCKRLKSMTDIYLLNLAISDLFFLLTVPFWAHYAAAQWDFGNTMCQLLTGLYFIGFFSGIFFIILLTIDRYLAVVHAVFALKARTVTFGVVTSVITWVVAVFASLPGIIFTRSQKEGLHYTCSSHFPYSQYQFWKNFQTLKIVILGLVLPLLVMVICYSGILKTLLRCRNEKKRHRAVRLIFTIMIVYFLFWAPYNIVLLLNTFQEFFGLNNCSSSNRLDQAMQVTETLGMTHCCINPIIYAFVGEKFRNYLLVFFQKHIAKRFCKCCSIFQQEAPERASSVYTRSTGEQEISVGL

[7] = target: T4, C-X-C chemokine receptor type 3 (Homo sapiens) (UniProt P49682); assay: Inhibition of CXCR3 at 1 uM; procedure, shortened: as §1
T4 sequence (whole entry): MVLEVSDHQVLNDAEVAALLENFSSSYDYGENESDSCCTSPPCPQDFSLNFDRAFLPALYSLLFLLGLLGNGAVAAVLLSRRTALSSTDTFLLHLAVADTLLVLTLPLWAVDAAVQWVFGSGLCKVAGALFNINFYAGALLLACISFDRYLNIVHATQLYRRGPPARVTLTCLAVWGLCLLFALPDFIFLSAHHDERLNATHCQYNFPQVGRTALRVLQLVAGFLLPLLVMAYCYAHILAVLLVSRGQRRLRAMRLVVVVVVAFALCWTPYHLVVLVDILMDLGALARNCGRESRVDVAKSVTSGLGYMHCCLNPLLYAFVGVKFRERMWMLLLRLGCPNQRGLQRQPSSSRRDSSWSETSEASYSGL

[8] = target: T1, Voltage-gated inwardly rectifying potassium channel KCNH2; assay: Inhibition of human ERG by patch clamp assay
[9] = Fraction unbound in human serum; format: ADME, cell-free
[10] = Half life in human liver microsomes; format: ADME, Microsome
[11] = Drug metabolism in human S9 fraction assessed as glutathione adduct formation in the presence of NADPH; format: ADME, subcellular
Procedure, shortened: (§2)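 Test agent incubated with human liver S9 fraction plus glutathione as cofactor, run both with and without NADPH. Read-out was detection of glutathione adducts.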

[12] = Drug metabolism in human S9 fraction assessed as glutathione adduct formation in the absence of NADPH; format: ADME, subcellular; procedure, shortened: as §2
[13] = target: T5, Cytochrome P450 1A2 (Homo sapiens, UniProt P05177); assay: Inhibition of CYP1A2; format: ADME
T5 sequence (P05177 whole entry): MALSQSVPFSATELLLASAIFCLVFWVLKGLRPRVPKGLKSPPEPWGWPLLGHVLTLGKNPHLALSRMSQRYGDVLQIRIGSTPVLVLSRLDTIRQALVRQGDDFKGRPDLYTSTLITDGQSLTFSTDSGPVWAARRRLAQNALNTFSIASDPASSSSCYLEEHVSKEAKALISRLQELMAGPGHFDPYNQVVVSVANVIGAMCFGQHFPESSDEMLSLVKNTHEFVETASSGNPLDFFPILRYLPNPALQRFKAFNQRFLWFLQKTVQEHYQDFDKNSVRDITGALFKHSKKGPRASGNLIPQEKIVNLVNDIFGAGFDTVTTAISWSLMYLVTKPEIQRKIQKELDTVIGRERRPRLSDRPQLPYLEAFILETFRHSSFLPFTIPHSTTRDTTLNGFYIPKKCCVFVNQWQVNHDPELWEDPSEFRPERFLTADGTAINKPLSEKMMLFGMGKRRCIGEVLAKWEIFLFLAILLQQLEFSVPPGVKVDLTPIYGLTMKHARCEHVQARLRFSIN

[14] = target: Cytochrome P450 2C9 (Homo sapiens, UniProt P11712); assay: Inhibition of CYP2C9; format: ADME
Sequence of Cytochrome P450 2C9 (P11712 whole entry): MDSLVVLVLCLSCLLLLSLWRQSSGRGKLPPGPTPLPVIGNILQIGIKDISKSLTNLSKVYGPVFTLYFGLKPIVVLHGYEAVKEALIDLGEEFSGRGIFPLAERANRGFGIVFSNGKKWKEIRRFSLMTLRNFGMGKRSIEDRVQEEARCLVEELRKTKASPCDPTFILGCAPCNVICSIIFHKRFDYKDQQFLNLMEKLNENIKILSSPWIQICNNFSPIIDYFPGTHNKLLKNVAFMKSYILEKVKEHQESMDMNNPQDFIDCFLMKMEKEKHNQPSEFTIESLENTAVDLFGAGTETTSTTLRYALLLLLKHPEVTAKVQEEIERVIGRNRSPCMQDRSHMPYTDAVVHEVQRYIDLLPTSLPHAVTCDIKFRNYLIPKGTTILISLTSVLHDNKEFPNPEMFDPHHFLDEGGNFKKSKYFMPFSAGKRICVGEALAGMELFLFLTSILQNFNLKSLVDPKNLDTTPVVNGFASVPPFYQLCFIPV

[15] = target: Cytochrome P450 2C19 (Homo sapiens, UniProt P33261); assay: Inhibition of CYP2C19; format: ADME
Sequence of Cytochrome P450 2C19 (P33261 whole entry): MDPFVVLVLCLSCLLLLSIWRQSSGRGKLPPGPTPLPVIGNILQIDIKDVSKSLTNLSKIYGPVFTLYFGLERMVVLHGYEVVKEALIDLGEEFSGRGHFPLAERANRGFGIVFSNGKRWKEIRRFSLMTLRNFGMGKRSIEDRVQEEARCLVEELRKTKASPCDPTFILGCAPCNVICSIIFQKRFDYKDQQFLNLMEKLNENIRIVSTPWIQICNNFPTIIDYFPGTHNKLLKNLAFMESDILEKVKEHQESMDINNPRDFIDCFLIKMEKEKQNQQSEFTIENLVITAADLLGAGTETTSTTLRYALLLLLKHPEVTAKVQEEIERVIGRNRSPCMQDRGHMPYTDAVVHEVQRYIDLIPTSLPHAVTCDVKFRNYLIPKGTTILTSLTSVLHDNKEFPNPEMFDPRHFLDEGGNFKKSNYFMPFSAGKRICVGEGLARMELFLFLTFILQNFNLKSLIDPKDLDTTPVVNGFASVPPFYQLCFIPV

[16] = target: Cytochrome P450 2D6 (Homo sapiens, UniProt P10635); assay: Inhibition of CYP2D6; format: ADME
Sequence of Cytochrome P450 2D6 (P10635 whole entry): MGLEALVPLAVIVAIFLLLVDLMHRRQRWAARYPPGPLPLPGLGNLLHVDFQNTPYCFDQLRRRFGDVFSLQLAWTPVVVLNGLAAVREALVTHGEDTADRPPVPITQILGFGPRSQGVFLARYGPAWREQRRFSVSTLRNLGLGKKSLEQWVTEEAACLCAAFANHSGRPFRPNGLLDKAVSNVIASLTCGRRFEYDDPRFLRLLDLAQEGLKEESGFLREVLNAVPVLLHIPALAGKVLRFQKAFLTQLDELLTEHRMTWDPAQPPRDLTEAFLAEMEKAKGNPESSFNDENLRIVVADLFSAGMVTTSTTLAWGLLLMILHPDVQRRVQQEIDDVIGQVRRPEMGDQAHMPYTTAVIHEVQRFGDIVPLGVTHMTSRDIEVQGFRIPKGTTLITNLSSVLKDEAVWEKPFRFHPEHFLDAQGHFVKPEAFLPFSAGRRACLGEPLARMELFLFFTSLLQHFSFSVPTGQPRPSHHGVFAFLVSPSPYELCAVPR

[17] = Induction of Cytochrome P450 up to 30 uM; format: ADME
[18] = tested on: Rattus norvegicus; assay: Half life in rat at 2 mg/kg, iv; format: ADME, organism-based; design: dose 2 mg/kg, route intravenous; settings: in vivo
Procedure, shortened: (§3)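 Rats were dosed iv at 2 mg/kg and orally at 10 mg/kg. Plasma PK parameters derived: CL (L/h/kg), Vss (L/kg), t1/2 (h), Cmax (nM), Tmax (h), AUC (nM h) and oral F%.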

[19] = Clearance in dog at 2 mg/kg, iv; format: ADME, organism-based, Canis lupus familiaris; design: dose 2 mg/kg, route intravenous; settings: in vivo
[20] = Volume of distribution at steady state in dog at 2 mg/kg, iv; format: ADME, organism-based, Canis lupus familiaris; design: dose 2 mg/kg, route intravenous; settings: in vivo, read-out: Vdss
[21] = Half life in dog at 2 mg/kg, iv; format: ADME, organism-based, Canis lupus familiaris; design: dose 2 mg/kg, route intravenous; settings: in vivo
[22] = Tmax in rat at 10 mg/kg, po; format: ADME, organism-based; design: dose 10 mg/kg, route oral; settings: in vivo; procedure, shortened: as §3
[23] = tested on: Rattus norvegicus; assay: AUC in rat at 10 mg/kg, po; format: ADME, organism-based, Plasma; design: dose 10 mg/kg, route oral; settings: in vivo; procedure, shortened: as §3
[24] = Half life in rat at 10 mg/kg, po; format: ADME, organism-based; design: dose 10 mg/kg, route oral; settings: in vivo; procedure, shortened: as §3
[25] = tested on: Rattus norvegicus; assay: Oral bioavailability in rat at 10 mg/kg; format: ADME, organism-based; settings: in vivo; procedure, shortened: as §3
[26] = Cmax in dog at 10 mg/kg, po; format: ADME, organism-based, Canis lupus familiaris; design: dose 10 mg/kg, route oral; settings: in vivo
[27] = Tmax in dog at 10 mg/kg, po; format: ADME, organism-based, Canis lupus familiaris; design: dose 10 mg/kg, route oral; settings: in vivo
[28] = AUC in dog at 10 mg/kg, po; format: ADME, organism-based, Canis lupus familiaris; design: dose 10 mg/kg, route oral; settings: plasma
[29] = Half life in dog at 10 mg/kg, po; format: ADME, organism-based, Canis lupus familiaris; design: dose 10 mg/kg, route oral; settings: in vivo
[30] = Oral bioavailability in dog at 10 mg/kg; format: ADME, organism-based, Canis lupus familiaris; settings: in vivo

T1 sequence (Q12809 whole entry): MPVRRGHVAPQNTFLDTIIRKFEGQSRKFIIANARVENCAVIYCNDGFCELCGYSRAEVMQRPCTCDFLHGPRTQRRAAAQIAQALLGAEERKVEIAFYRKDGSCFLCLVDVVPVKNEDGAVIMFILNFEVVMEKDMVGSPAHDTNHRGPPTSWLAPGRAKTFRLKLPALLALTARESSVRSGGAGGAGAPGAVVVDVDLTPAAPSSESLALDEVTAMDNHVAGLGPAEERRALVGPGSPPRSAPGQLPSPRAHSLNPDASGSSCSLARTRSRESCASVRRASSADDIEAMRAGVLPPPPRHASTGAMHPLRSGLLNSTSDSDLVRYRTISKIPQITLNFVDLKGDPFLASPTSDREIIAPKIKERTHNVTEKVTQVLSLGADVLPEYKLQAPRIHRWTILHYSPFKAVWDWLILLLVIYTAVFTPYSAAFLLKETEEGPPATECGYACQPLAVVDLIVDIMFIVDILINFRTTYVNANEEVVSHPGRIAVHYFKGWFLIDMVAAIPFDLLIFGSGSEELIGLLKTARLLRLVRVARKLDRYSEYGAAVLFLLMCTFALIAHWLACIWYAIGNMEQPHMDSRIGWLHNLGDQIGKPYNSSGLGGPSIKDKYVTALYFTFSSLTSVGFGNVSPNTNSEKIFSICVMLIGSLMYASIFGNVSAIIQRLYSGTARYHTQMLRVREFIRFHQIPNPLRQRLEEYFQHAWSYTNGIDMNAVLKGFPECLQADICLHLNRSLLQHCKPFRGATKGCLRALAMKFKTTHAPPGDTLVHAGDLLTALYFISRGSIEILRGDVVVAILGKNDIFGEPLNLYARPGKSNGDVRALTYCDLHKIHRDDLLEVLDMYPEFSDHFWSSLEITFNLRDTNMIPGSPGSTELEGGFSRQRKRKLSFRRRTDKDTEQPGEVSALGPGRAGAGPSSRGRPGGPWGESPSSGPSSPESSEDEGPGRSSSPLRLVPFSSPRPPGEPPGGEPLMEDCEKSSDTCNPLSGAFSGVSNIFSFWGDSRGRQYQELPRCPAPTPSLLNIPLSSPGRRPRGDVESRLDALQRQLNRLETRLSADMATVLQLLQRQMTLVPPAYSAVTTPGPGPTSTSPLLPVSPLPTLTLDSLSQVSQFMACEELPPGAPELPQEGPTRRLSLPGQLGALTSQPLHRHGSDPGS
Sequence of C-C chemokine receptor type 2 (Mus musculus, UniProt P51683) (P51683 whole entry): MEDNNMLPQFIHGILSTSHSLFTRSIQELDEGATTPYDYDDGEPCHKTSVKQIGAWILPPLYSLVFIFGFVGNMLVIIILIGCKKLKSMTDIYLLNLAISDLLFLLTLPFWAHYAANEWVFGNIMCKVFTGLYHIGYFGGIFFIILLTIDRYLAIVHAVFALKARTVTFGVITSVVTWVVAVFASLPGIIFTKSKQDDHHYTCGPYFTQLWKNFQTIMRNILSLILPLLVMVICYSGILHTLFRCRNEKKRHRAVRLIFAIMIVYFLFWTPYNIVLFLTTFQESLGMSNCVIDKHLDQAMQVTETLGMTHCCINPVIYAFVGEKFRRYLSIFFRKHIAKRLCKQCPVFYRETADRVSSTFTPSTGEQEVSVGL

O=C(NCC(=O)N1CC[C@H](N[C@H]2CC[C@@](O)(c3ccc(-c4ncccn4)cn3)CC2)C1)c1cccc(C(F)(F)F)c1 [PF-4136309]
IC50 [1]: > 30 µM
IC50 [2]: 17 nM
IC50 [3]: 13 nM
IC50 [4]: 2.8 nM
inhibition [5]: inactive
inhibition [6]: inactive
inhibition [7]: inactive
IC50 [8]: 20 µM
fraction unbound [9]: 0.23
half-life [10]: 89 min
Drug metabolism [11]: Not Active
Drug metabolism [12]: Not Active
IC50 [13]: > 30 µM
IC50 [14]: > 30 µM
IC50 [15]: > 30 µM
IC50 [16]: > 30 µM
Activity [17]: Not Active
t1/2 [18]: 150 min
clearance [19]: 7.67 mL/min/kg
Vd [20]: 0.62 L/kg
half-life [21]: 144 min
Tmax [22]: 1.2 h
AUC [23]: 2723 nM·h
half-life [24]: 150 min
F [25]: 78%
Cmax [26]: 20 µM
Tmax [27]: 15 min
AUC [28]: 35.6 µM·h
half-life [29]: 192 min
bioavailability [30]: 78%
